# Assay results taken from ChEMBL document CHEMBL5303300, “EUbOPEN Chemogenomics Library - Multiplex” (2023).
# Values joined by “and” are separate entries in the source; they are usually repeats but may differ in a detail not shown here. Equal values may be shown once.
# Assays:
# Assay type in all cases: toxicity, cell-based
# [1] = system: Fibroblast; experiment: Multiplex assay against human fibroblast; settings: number of replicates 2
# Method in brief: (§1)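 Compound was added to live cells that had been stained at seeding with Hoechst33342, BioTracker Green Microtubule Cytoskeleton Dye, MitoTracker Red and Annexin V Alexa Fluor 680, and imaging followed on a CQ1 microscope at 37°C and 5% CO2. CellPathfinder machine-learning gating divided cells into Hoechst high-intensity objects or normal cells, normal cells into healthy, pyknosed or fragmented nuclei, and pyknosed cells into mitotic or apoptotic. Tubulin, mitochondrial-mass and membrane-permeability phenotypes are per cents of healthy-nucleus cells.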
# [2] = system: HEK-293T; experiment: Multiplex assay against HEK293T; settings: human, number of replicates 2; method in brief: as §1
# [3] = system: U2OS; experiment: Multiplex assay against U2OS; settings: human, number of replicates 2; method in brief: as §1
# [4] = 12 h, 1 µM, compound concentration 1 uM
# [5] = 12 h, 10 µM, compound concentration 10 uM
# [6] = 24 h, 1 µM, compound concentration 1 uM
# [7] = 24 h, 10 µM, compound concentration 10 uM
# [8] = 48 h, 1 µM, compound concentration 1 uM
# [9] = 48 h, 10 µM, compound concentration 10 uM
compound,measurement,setting,value
CC(C)N1CCN(Cc2cnc(-c3cc(-c4cccc5[nH]ccc45)cc4[nH]ncc34)o2)CC1 [NEMIRALISIB],Population Apoptotic (%),[1]; [4],48% and 43%
same,Population Fragmented Nuclei (%),[1]; [4],10%
same,Population Healthy Nuclei (%),[1]; [4],72% and 64%
same,Population Hoechst High Intensity Objects (%),[1]; [4],0%
same,Population Membrane Permeable-Phenotype (%),[1]; [4],6% and 3%
same,Population Mitochondria Different-Phenotype (%),[1]; [4],2% and 0%
same,Population Mitotic Cells (%),[1]; [4],51% and 56%
same,Population Normal (%),[1]; [4],100% and 99%
same,Population Pyknosed Nuclei (%),[1]; [4],16% and 24%
same,Population Tubulin-Different-Phenotype (%),[1]; [4],19% and 9%
same,Total Cell Count,[1]; [4],206 and 286
same,Population Apoptotic (%),[1]; [5],32% and 38%
same,Population Fragmented Nuclei (%),[1]; [5],7% and 15%
same,Population Healthy Nuclei (%),[1]; [5],63% and 69%
same,Population Hoechst High Intensity Objects (%),[1]; [5],0% and 2%
same,Population Membrane Permeable-Phenotype (%),[1]; [5],7%
same,Population Mitochondria Different-Phenotype (%),[1]; [5],6% and 12%
same,Population Mitotic Cells (%),[1]; [5],67% and 61%
same,Population Normal (%),[1]; [5],100% and 97%
same,Population Pyknosed Nuclei (%),[1]; [5],28% and 15%
same,Population Tubulin-Different-Phenotype (%),[1]; [5],58% and 61%
same,Total Cell Count,[1]; [5],207 and 263
same,Population Apoptotic (%),[1]; [6],50% and 62%
same,Population Fragmented Nuclei (%),[1]; [6],8% and 10%
same,Population Healthy Nuclei (%),[1]; [6],70%
same,Population Hoechst High Intensity Objects (%),[1]; [6],0%
same,Population Membrane Permeable-Phenotype (%),[1]; [6],7%
same,Population Mitochondria Different-Phenotype (%),[1]; [6],2% and 1%
same,Population Mitotic Cells (%),[1]; [6],50% and 37%
same,Population Normal (%),[1]; [6],100%
same,Population Pyknosed Nuclei (%),[1]; [6],20% and 19%
same,Population Tubulin-Different-Phenotype (%),[1]; [6],25% and 11%
same,Total Cell Count,[1]; [6],201 and 273
same,Population Apoptotic (%),[1]; [7],52% and 71%
same,Population Fragmented Nuclei (%),[1]; [7],5% and 15%
same,Population Healthy Nuclei (%),[1]; [7],72% and 68%
same,Population Hoechst High Intensity Objects (%),[1]; [7],3% and 5%
same,Population Membrane Permeable-Phenotype (%),[1]; [7],7% and 3%
same,Population Mitochondria Different-Phenotype (%),[1]; [7],17% and 22%
same,Population Mitotic Cells (%),[1]; [7],47% and 28%
same,Population Normal (%),[1]; [7],96% and 95%
same,Population Pyknosed Nuclei (%),[1]; [7],22% and 15%
same,Population Tubulin-Different-Phenotype (%),[1]; [7],64% and 58%
same,Total Cell Count,[1]; [7],175 and 240
same,Population Apoptotic (%),[1]; [8],54% and 64%
same,Population Fragmented Nuclei (%),[1]; [8],11% and 12%
same,Population Healthy Nuclei (%),[1]; [8],73% and 67%
same,Population Hoechst High Intensity Objects (%),[1]; [8],0%
same,Population Membrane Permeable-Phenotype (%),[1]; [8],9% and 3%
same,Population Mitochondria Different-Phenotype (%),[1]; [8],3% and 0%
same,Population Mitotic Cells (%),[1]; [8],45% and 35%
same,Population Normal (%),[1]; [8],100%
same,Population Pyknosed Nuclei (%),[1]; [8],15% and 19%
same,Population Tubulin-Different-Phenotype (%),[1]; [8],15% and 7%
same,Total Cell Count,[1]; [8],214 and 290
same,Population Apoptotic (%),[1]; [9],84% and 61%
same,Population Fragmented Nuclei (%),[1]; [9],10% and 15%
same,Population Healthy Nuclei (%),[1]; [9],69% and 68%
same,Population Hoechst High Intensity Objects (%),[1]; [9],7% and 5%
same,Population Membrane Permeable-Phenotype (%),[1]; [9],6% and 4%
same,Population Mitochondria Different-Phenotype (%),[1]; [9],11% and 14%
same,Population Mitotic Cells (%),[1]; [9],15% and 38%
same,Population Normal (%),[1]; [9],92% and 94%
same,Population Pyknosed Nuclei (%),[1]; [9],19% and 16%
same,Population Tubulin-Different-Phenotype (%),[1]; [9],34% and 40%
same,Total Cell Count,[1]; [9],178 and 231
same,Population Apoptotic (%),[2]; [4],45% and 59%
same,Population Fragmented Nuclei (%),[2]; [4],5% and 3%
same,Population Healthy Nuclei (%),[2]; [4],77% and 74%
same,Population Hoechst High Intensity Objects (%),[2]; [4],12% and 13%
same,Population Membrane Permeable-Phenotype (%),[2]; [4],4% and 2%
same,Population Mitochondria Different-Phenotype (%),[2]; [4],18% and 22%
same,Population Mitotic Cells (%),[2]; [4],54% and 40%
same,Population Normal (%),[2]; [4],87% and 86%
same,Population Pyknosed Nuclei (%),[2]; [4],16% and 21%
same,Population Tubulin-Different-Phenotype (%),[2]; [4],69% and 70%
same,Total Cell Count,[2]; [4],748 and 665
same,Population Apoptotic (%),[2]; [5],62% and 64%
same,Population Fragmented Nuclei (%),[2]; [5],2% and 3%
same,Population Healthy Nuclei (%),[2]; [5],87% and 84%
same,Population Hoechst High Intensity Objects (%),[2]; [5],11% and 7%
same,Population Membrane Permeable-Phenotype (%),[2]; [5],5% and 3%
same,Population Mitochondria Different-Phenotype (%),[2]; [5],46% and 61%
same,Population Mitotic Cells (%),[2]; [5],37% and 35%
same,Population Normal (%),[2]; [5],88% and 92%
same,Population Pyknosed Nuclei (%),[2]; [5],9% and 12%
same,Population Tubulin-Different-Phenotype (%),[2]; [5],98%
same,Total Cell Count,[2]; [5],425 and 404
same,Population Apoptotic (%),[2]; [6],52% and 61%
same,Population Fragmented Nuclei (%),[2]; [6],10% and 6%
same,Population Healthy Nuclei (%),[2]; [6],75% and 74%
same,Population Hoechst High Intensity Objects (%),[2]; [6],9% and 11%
same,Population Membrane Permeable-Phenotype (%),[2]; [6],2%
same,Population Mitochondria Different-Phenotype (%),[2]; [6],7% and 8%
same,Population Mitotic Cells (%),[2]; [6],47% and 38%
same,Population Normal (%),[2]; [6],90% and 88%
same,Population Pyknosed Nuclei (%),[2]; [6],13% and 19%
same,Population Tubulin-Different-Phenotype (%),[2]; [6],40% and 42%
same,Total Cell Count,[2]; [6],1140 and 951
same,Population Apoptotic (%),[2]; [7],50% and 57%
same,Population Fragmented Nuclei (%),[2]; [7],3%
same,Population Healthy Nuclei (%),[2]; [7],85% and 78%
same,Population Hoechst High Intensity Objects (%),[2]; [7],18% and 14%
same,Population Membrane Permeable-Phenotype (%),[2]; [7],3%
same,Population Mitochondria Different-Phenotype (%),[2]; [7],39% and 57%
same,Population Mitotic Cells (%),[2]; [7],50% and 42%
same,Population Normal (%),[2]; [7],81% and 85%
same,Population Pyknosed Nuclei (%),[2]; [7],11% and 17%
same,Population Tubulin-Different-Phenotype (%),[2]; [7],94% and 96%
same,Total Cell Count,[2]; [7],468 and 473
same,Population Apoptotic (%),[2]; [8],21% and 33%
same,Population Fragmented Nuclei (%),[2]; [8],17% and 10%
same,Population Healthy Nuclei (%),[2]; [8],78% and 84%
same,Population Hoechst High Intensity Objects (%),[2]; [8],10%
same,Population Membrane Permeable-Phenotype (%),[2]; [8],6% and 2%
same,Population Mitochondria Different-Phenotype (%),[2]; [8],0% and 1%
same,Population Mitotic Cells (%),[2]; [8],78% and 66%
same,Population Normal (%),[2]; [8],89%
same,Population Pyknosed Nuclei (%),[2]; [8],4%
same,Population Tubulin-Different-Phenotype (%),[2]; [8],19%
same,Total Cell Count,[2]; [8],2776 and 2131
same,Population Apoptotic (%),[2]; [9],51% and 60%
same,Population Fragmented Nuclei (%),[2]; [9],8% and 7%
same,Population Healthy Nuclei (%),[2]; [9],84% and 85%
same,Population Hoechst High Intensity Objects (%),[2]; [9],11% and 15%
same,Population Membrane Permeable-Phenotype (%),[2]; [9],6% and 7%
same,Population Mitochondria Different-Phenotype (%),[2]; [9],28% and 18%
same,Population Mitotic Cells (%),[2]; [9],48% and 40%
same,Population Normal (%),[2]; [9],88% and 84%
same,Population Pyknosed Nuclei (%),[2]; [9],6% and 7%
same,Population Tubulin-Different-Phenotype (%),[2]; [9],86% and 80%
same,Total Cell Count,[2]; [9],815 and 665
same,Population Apoptotic (%),[3]; [4],42% and 80%
same,Population Fragmented Nuclei (%),[3]; [4],12% and 2%
same,Population Healthy Nuclei (%),[3]; [4],70% and 85%
same,Population Hoechst High Intensity Objects (%),[3]; [4],0%
same,Population Membrane Permeable-Phenotype (%),[3]; [4],0% and 1%
same,Population Mitochondria Different-Phenotype (%),[3]; [4],3% and 0%
same,Population Mitotic Cells (%),[3]; [4],57% and 20%
same,Population Normal (%),[3]; [4],100% and 99%
same,Population Pyknosed Nuclei (%),[3]; [4],17% and 11%
same,Population Tubulin-Different-Phenotype (%),[3]; [4],53% and 72%
same,Population Apoptotic (%),[3]; [5],69% and 57%
same,Population Fragmented Nuclei (%),[3]; [5],13%
same,Population Healthy Nuclei (%),[3]; [5],62% and 65%
same,Population Hoechst High Intensity Objects (%),[3]; [5],0%
same,Population Membrane Permeable-Phenotype (%),[3]; [5],15% and 8%
same,Population Mitotic Cells (%),[3]; [5],30% and 42%
same,Population Normal (%),[3]; [5],100%
same,Population Pyknosed Nuclei (%),[3]; [5],24% and 20%
same,Population Tubulin-Different-Phenotype (%),[3]; [5],18% and 30%
same,Population Apoptotic (%),[3]; [6],60% and 80%
same,Population Fragmented Nuclei (%),[3]; [6],4% and 3%
same,Population Healthy Nuclei (%),[3]; [6],72% and 87%
same,Population Hoechst High Intensity Objects (%),[3]; [6],0%
same,Population Membrane Permeable-Phenotype (%),[3]; [6],0% and 1%
same,Population Mitochondria Different-Phenotype (%),[3]; [6],0% and 2%
same,Population Mitotic Cells (%),[3]; [6],40% and 19%
same,Population Normal (%),[3]; [6],100% and 99%
same,Population Pyknosed Nuclei (%),[3]; [6],22% and 9%
same,Population Tubulin-Different-Phenotype (%),[3]; [6],59% and 78%
same,Population Apoptotic (%),[3]; [7],33% and 60%
same,Population Fragmented Nuclei (%),[3]; [7],10%
same,Population Healthy Nuclei (%),[3]; [7],52% and 55%
same,Population Hoechst High Intensity Objects (%),[3]; [7],2% and 0%
same,Population Membrane Permeable-Phenotype (%),[3]; [7],4% and 8%
same,Population Mitochondria Different-Phenotype (%),[3]; [7],36% and 43%
same,Population Mitotic Cells (%),[3]; [7],66% and 39%
same,Population Normal (%),[3]; [7],97% and 99%
same,Population Pyknosed Nuclei (%),[3]; [7],37% and 34%
same,Population Tubulin-Different-Phenotype (%),[3]; [7],32% and 33%
same,Population Apoptotic (%),[3]; [8],47% and 70%
same,Population Fragmented Nuclei (%),[3]; [8],4% and 3%
same,Population Healthy Nuclei (%),[3]; [8],74% and 88%
same,Population Hoechst High Intensity Objects (%),[3]; [8],0%
same,Population Membrane Permeable-Phenotype (%),[3]; [8],1% and 2%
same,Population Mitochondria Different-Phenotype (%),[3]; [8],1% and 0%
same,Population Mitotic Cells (%),[3]; [8],52% and 29%
same,Population Normal (%),[3]; [8],100%
same,Population Pyknosed Nuclei (%),[3]; [8],20% and 8%
same,Population Tubulin-Different-Phenotype (%),[3]; [8],81% and 76%
same,Population Apoptotic (%),[3]; [9],60% and 67%
same,Population Fragmented Nuclei (%),[3]; [9],23% and 8%
same,Population Healthy Nuclei (%),[3]; [9],25% and 55%
same,Population Hoechst High Intensity Objects (%),[3]; [9],3% and 2%
same,Population Membrane Permeable-Phenotype (%),[3]; [9],12% and 11%
same,Population Mitochondria Different-Phenotype (%),[3]; [9],37% and 35%
same,Population Mitotic Cells (%),[3]; [9],39% and 32%
same,Population Normal (%),[3]; [9],96% and 97%
same,Population Pyknosed Nuclei (%),[3]; [9],51% and 35%
same,Population Tubulin-Different-Phenotype (%),[3]; [9],25% and 38%
